Three compounds from ChEMBL document CHEMBL5653631, “A Potent and Selective ULK1 Inhibitor Suppresses Autophagy and Sensitizes Cancer Cells to Nutrient Stress” (iScience, 2018) can be followed below.

In assay [1] the target is PAS domain-containing serine/threonine-protein kinase (Homo sapiens) (UniProt Q96RG2). Kind of assay: Inhibition of human recombinant PASK at 40 nM in presence of ATP by radiometric assay relative to control.
In assay [2] the target is Calcium/calmodulin-dependent protein kinase type 1D (Homo sapiens) (UniProt Q8IU85). As to the kind of experiment: Inhibition of human recombinant CaMK1d at 40 nM related to control ULK1.
The target of assay [3] is T1, Myotonin-protein kinase (Homo sapiens) (UniProt Q09013).
T1 sequence (whole entry): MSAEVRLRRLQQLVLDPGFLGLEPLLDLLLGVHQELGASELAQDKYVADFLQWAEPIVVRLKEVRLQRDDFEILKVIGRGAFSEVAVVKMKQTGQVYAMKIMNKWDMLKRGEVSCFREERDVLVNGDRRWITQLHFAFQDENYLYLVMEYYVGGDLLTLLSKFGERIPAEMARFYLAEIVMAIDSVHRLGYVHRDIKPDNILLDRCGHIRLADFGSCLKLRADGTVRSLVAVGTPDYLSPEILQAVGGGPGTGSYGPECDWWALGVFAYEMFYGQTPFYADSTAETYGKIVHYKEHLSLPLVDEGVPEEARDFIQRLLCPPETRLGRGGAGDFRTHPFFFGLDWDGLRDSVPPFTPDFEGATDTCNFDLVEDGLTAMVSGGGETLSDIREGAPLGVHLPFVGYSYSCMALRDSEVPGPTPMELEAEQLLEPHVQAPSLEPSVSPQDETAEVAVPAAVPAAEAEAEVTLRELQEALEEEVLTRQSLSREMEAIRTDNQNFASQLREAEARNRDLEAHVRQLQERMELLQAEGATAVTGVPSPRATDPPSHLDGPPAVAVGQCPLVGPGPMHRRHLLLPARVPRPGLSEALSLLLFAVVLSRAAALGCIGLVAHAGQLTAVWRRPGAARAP
As to the kind of experiment: Inhibition of human recombinant DMPK1 at 40 nM related to control ULK1.

For assay [4], the target named is T2, Serine/threonine-protein kinase TAO2 (Homo sapiens) (UniProt Q9UL54).
T2 sequence (whole entry): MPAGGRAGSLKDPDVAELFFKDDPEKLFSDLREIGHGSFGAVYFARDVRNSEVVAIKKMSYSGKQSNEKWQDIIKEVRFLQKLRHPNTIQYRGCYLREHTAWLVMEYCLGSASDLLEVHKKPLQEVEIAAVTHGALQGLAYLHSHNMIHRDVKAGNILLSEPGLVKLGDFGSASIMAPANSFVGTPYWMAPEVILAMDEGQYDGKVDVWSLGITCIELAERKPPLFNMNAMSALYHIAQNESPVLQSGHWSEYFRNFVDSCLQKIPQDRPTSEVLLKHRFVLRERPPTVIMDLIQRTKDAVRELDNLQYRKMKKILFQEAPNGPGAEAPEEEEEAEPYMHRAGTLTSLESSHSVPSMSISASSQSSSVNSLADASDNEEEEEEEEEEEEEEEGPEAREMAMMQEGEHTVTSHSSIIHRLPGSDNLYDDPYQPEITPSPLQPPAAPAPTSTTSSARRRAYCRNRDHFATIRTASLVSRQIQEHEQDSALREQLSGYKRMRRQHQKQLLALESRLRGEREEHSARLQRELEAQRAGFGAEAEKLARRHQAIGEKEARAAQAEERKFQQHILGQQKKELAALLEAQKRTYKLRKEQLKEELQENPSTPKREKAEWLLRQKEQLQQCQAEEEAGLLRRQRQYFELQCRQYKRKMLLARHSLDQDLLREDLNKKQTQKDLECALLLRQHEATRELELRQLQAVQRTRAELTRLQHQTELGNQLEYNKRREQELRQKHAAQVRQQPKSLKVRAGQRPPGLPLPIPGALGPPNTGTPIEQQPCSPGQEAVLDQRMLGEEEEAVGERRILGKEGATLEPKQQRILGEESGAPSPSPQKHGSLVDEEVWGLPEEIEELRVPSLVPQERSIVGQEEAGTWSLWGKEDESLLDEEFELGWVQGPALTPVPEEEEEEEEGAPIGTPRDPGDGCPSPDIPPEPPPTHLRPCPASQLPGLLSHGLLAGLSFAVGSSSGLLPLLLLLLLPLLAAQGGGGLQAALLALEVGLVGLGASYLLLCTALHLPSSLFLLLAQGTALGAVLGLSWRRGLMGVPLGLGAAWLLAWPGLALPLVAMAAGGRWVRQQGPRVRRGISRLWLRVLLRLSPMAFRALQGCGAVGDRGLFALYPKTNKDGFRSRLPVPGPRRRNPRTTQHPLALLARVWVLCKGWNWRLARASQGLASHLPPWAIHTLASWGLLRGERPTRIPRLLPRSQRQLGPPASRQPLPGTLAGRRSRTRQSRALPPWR
Kind of assay: Inhibition of human recombinant TAO2 at 500 nM in presence of ATP by radiometric assay relative to control.

The target in assay [5] is T3, Activin receptor type-1B (Homo sapiens) (UniProt P36896).
T3 sequence (whole entry): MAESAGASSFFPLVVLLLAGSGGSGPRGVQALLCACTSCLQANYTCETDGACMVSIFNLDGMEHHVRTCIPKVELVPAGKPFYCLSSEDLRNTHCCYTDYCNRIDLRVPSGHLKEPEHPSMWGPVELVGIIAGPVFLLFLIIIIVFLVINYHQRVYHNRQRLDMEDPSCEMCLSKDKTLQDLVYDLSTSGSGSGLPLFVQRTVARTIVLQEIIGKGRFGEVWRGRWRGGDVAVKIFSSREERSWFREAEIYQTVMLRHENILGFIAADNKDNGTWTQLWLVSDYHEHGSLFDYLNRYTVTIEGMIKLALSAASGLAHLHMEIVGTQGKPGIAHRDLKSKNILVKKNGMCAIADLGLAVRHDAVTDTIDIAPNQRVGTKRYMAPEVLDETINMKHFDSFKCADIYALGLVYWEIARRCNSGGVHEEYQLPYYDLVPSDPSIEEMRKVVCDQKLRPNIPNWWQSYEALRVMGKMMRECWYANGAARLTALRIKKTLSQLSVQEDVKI
As to the kind of experiment: Inhibition of human recombinant ALK4 at 500 nM related to control ULK1. The procedure, abridged:
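Panel of 327 recombinant human kinases, each assayed in vitro by radiometric activity assay in duplicate at a single inhibitor concentration per compound, chosen with reference to its ULK1 inhibition. Activity remaining was expressed as percent of vehicle control, and percent inhibition was calculated as 100 minus percent activity remaining.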

The target in assay [6] is Serine/threonine-protein kinase Chk2 (Homo sapiens) (UniProt O96017). Kind of assay: Inhibition of human recombinant CHK2 at 15 nM in presence of ATP by radiometric assay relative to control.
Chain of Serine/threonine-protein kinase Chk2 (Homo sapiens) (O96017 whole entry): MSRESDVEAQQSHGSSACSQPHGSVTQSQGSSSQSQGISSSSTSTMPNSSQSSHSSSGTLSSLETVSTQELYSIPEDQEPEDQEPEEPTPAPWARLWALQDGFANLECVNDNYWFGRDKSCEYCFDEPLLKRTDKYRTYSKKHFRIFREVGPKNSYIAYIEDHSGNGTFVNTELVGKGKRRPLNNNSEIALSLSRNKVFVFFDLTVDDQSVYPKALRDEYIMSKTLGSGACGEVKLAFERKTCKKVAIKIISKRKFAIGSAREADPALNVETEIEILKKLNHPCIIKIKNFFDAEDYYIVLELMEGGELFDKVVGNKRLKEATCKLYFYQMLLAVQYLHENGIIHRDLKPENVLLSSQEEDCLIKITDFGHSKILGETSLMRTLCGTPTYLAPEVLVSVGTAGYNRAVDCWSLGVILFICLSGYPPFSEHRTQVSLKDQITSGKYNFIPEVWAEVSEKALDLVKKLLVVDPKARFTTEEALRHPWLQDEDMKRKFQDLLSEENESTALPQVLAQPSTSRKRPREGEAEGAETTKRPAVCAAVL

Chain of Calcium/calmodulin-dependent protein kinase type 1D (Homo sapiens) (Q8IU85 whole entry, looked up): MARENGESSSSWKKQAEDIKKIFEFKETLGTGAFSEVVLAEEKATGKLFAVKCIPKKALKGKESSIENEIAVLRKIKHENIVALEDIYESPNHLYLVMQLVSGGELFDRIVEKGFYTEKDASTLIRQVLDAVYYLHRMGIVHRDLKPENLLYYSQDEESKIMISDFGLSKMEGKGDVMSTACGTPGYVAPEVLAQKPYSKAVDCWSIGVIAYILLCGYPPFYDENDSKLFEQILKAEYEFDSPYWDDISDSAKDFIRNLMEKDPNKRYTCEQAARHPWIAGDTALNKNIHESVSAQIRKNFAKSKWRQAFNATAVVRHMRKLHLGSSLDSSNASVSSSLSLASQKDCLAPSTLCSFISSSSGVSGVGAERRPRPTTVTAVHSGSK
Chain of PAS domain-containing serine/threonine-protein kinase (Homo sapiens) (Q96RG2 whole entry, the tested form may be a part): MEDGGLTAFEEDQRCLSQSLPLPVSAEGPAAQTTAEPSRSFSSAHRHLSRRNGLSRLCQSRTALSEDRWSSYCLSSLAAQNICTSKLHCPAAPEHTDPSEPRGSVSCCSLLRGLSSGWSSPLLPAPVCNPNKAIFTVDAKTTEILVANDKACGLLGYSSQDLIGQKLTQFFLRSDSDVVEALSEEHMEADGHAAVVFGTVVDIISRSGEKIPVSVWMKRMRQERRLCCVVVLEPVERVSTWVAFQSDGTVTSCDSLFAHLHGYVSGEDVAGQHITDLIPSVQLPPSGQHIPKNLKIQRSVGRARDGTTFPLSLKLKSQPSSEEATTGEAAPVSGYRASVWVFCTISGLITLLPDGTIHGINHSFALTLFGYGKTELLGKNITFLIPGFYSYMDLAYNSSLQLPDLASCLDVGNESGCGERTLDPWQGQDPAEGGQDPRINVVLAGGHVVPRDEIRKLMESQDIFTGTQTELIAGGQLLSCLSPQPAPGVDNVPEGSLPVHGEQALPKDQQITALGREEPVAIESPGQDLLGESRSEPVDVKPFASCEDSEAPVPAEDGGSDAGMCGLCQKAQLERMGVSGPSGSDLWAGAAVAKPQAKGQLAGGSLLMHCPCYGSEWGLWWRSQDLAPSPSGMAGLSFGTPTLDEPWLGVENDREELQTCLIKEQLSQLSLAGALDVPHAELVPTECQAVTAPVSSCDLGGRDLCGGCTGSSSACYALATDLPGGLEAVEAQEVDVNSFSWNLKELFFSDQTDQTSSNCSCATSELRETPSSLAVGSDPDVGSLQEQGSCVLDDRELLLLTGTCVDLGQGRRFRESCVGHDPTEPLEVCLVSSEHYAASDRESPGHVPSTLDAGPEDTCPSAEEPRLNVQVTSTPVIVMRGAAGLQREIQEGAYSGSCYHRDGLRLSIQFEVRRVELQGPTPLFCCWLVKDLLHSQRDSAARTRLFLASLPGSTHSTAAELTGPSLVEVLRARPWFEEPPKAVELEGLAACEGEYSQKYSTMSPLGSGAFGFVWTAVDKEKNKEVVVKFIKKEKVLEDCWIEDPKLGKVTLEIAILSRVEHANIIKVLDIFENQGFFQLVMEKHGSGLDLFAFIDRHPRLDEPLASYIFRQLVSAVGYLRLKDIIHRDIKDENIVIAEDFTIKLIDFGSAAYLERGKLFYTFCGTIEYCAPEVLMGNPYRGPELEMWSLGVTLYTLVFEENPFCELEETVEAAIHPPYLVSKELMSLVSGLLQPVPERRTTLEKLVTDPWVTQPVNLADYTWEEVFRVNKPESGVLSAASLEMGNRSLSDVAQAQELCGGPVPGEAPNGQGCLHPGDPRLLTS

Broadly, the inhibition is the percentage by which the read-out fell short of the control. Consider `O=C(N[C@@H](C1CC1)C(F)(F)F)c1cc(-c2cnn3cc(-c4ccc(F)cc4)cnc23)cs1`, for which, in assay [1], the inhibition came to 12%. The values for the fold change (FC) in assay [2] and in assay [3] were 0 and 0.07, respectively.
Regarding `CNC(=O)c1ccccc1Oc1nc(Nc2cc(OC)c(OC)c(OC)c2)ncc1Br`, the inhibition in assay [4] is 0%. In assay [5], the fold change (FC) turned out to be 0.2.
Consider `CC(C)[C@H](NC(=O)c1cc(-c2cnn3cc(-c4ccc(OCCN5CCCCC5)cc4)cnc23)cs1)C(F)(F)F`, for which, in assay [6], the inhibition worked out at 0%.
